# The M2OR odorant receptor database
# What was measured:
# Conditions in all cases: stereoisomer not certain
# Or8b3 (Mus musculus) = Or8b3 (Mus musculus) (UniProt Q60886)
# In short: (§1)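 Each receptor–molecule pair is labelled responsive or non-responsive (inactive) according to whether the original authors judged the measured signal statistically different from baseline. The data were taken from the main text and supplementary material of published papers and checked for typos and inconsistencies. Assay methods differed by source, with transient luciferase assays in mammalian cell lines being common.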
# UniProt A2ASV2 = target: UniProt A2ASV2
# UniProt A2ASV2, sequence (A2ASV2 as listed by the source): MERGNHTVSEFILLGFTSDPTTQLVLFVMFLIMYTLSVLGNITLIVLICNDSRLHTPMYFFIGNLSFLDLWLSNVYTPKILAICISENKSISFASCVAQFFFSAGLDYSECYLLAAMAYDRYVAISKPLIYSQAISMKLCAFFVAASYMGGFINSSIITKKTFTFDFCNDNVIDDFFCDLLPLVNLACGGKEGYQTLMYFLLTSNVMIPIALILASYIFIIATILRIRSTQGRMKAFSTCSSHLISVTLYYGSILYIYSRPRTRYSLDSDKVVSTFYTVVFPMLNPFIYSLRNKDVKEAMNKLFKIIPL
# In short: as §1
# Q8N628 T20A L289V = test system: Q8N628 T20A L289V
# In short: as §1
# Q8NGC2 A119T = test system: Q8NGC2 A119T
# In short: as §1
# Q8NGH7 D88N = test system: Q8NGH7 D88N
# In short: as §1
# Q8VF87 A279V = test system: Q8VF87 A279V
# In short: as §1
# Q8VF87 E162D = test system: Q8VF87 E162D
# In short: as §1
# Q8VF87 I202L = test system: Q8VF87 I202L
# In short: as §1
# Q8VF87 L210I = test system: Q8VF87 L210I
# In short: as §1
# [1] = test system: Q8VF87 V108T E162D V184F I202L L210I A279V
# In short: as §1
# [2] = test system: Q8VF87 V108T E162D V184F I202L L210I
# In short: as §1
# [3] = test system: Q8VF87 V108T E162D V184F I202L
# In short: as §1
# Q8VF87 V108T E162D V184F = test system: Q8VF87 V108T E162D V184F
# In short: as §1
# Q8VF87 V108T E162D = test system: Q8VF87 V108T E162D
# In short: as §1
# Q8VF87 V108T = test system: Q8VF87 V108T
# In short: as §1
# Q8VF87 V184F = test system: Q8VF87 V184F
# In short: as §1
# UniProt A0PK57 = target: UniProt A0PK57
# UniProt A0PK57, sequence (A0PK57 as listed by the source): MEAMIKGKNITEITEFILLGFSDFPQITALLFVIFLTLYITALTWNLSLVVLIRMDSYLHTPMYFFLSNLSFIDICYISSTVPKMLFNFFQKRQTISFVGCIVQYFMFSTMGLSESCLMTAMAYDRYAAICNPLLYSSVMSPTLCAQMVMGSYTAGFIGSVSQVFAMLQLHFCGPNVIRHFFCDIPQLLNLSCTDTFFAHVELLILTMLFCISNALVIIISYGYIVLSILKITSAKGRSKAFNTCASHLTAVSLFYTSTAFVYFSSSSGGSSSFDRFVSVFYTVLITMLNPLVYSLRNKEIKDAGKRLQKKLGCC
# In short: as §1
# 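Further: active if original authors judged signal statistically different from baseline.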
# Or8b3 (Mus musculus), sequence (Q60886 whole entry): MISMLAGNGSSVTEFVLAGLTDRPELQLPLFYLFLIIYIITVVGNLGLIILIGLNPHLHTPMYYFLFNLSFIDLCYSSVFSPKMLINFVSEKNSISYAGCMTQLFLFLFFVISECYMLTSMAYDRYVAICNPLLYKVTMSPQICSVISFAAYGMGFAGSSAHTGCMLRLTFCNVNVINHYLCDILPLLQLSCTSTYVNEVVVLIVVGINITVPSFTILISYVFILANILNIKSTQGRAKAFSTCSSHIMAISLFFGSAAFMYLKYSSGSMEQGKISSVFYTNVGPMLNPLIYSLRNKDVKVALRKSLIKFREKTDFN
smiles,measurement,setting,value
O=c1ccc2ccccc2o1,odorant receptor agonist call,Or8b3 (Mus musculus),active
same,odorant receptor agonist call,UniProt A2ASV2,active
CCCCCCC=CCCC=O,odorant receptor agonist call,Q8N628 T20A L289V,inactive
same,odorant receptor agonist call,Q8NGC2 A119T,inactive
same,odorant receptor agonist call,Q8NGH7 D88N,inactive
CCC(S)C(C)CO (configuration not stated),odorant receptor agonist call,Q8VF87 A279V,inactive
same,odorant receptor agonist call,Q8VF87 E162D,inactive
same,odorant receptor agonist call,Q8VF87 I202L,inactive
same,odorant receptor agonist call,Q8VF87 L210I,inactive
same,odorant receptor agonist call,[1],inactive
same,odorant receptor agonist call,[2],inactive
same,odorant receptor agonist call,[3],inactive
same,odorant receptor agonist call,Q8VF87 V108T E162D V184F,inactive
same,odorant receptor agonist call,Q8VF87 V108T E162D,inactive
same,odorant receptor agonist call,Q8VF87 V108T,inactive
same,odorant receptor agonist call,Q8VF87 V184F,inactive
CC1CCCCCCCCCCCCC(=O)C1 (configuration not stated),odorant receptor agonist call,UniProt A0PK57,inactive
